Test results from ChEMBL document CHEMBL1144171, “Novel hypoglycemic dihydropyridones serendipitously discovered from O- versus C-alkylation in the synthesis of VMAT2 antagonists” (Bioorg Med Chem Lett, 2008).
Active and inactive are the calls of the source. The rule behind the calls is not given here.

How the values were obtained:
[1] = test system: Rattus norvegicus; test: Hypoglycemic activity in fasted Lewis rat at 2 mg/kg, iv administered 30 mins prior to glucose stimulation measured after 120 mins by glucose tolerance test; format: functional, organism-based; design: dose 2 mg/kg
Summary of the method: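 Lewis rats fasted 6 h received drug iv at −30 min (2mg/kg), then glucose 2g/kg ip at 0 min; blood glucose followed 120 min. AUC IPGTT by trapezoidal rule, SEM (n=5); drug versus vehicle compared by Student's t test.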

[2] = target: Dipeptidyl peptidase 4 (Homo sapiens) (UniProt P27487); test: Inhibition of DPP4 upto 10 uM
Dipeptidyl peptidase 4 (Homo sapiens), sequence (P27487 whole entry, looked up): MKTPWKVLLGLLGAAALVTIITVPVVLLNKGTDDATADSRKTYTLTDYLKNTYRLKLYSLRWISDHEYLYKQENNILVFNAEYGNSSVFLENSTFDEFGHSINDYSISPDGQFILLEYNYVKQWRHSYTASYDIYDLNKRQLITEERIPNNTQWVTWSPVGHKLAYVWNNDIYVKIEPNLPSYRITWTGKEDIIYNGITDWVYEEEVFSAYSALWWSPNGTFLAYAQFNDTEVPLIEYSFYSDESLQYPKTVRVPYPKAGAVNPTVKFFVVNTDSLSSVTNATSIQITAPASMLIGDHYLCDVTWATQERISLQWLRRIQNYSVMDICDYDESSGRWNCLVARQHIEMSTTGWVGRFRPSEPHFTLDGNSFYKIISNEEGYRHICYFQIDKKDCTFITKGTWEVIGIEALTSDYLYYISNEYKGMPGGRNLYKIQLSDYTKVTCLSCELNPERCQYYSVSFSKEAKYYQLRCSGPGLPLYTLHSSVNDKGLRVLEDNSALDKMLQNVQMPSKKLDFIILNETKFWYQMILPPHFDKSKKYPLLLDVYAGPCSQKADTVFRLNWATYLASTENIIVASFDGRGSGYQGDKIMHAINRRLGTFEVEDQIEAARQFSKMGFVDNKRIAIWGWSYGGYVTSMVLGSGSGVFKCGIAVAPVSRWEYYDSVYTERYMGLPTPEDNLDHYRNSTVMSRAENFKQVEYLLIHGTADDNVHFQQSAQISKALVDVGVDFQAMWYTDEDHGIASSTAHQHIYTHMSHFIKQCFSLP

[3] = test system: Rattus norvegicus; test: Toxicity in Lewis rat assessed as tonic seizure at 2 mg/kg; format: organism-based; design: dose 2 mg/kg; details: in vivo

## COc1ccc(C2CC(=O)CC(=O)N2)cc1OC (stereo not drawn)
[1]
  Activity: inactive

## COc1ccc(C2CC(O)C(CC(C)C)CN2)cc1OC (stereo not drawn)
[1]
  Activity: Active

## COC1=CC(=O)OC(c2ccc(OC)c(OC)c2)C1 (stereo not drawn)
[1]
  Activity: inactive

## COc1ccc(C2CC(OCC(C)C)=CC(=O)N2)cc1OC (stereo not drawn)
[2]
  Activity: inactive
[1]
  Activity: Active
[3]
  Activity: Non-toxic

## COc1cc2c(cc1OC)C1CC(=O)C(CC(C)C)CN1CC2 (stereo not drawn) [TETRABENAZINE]
[3]
  Activity: Toxic

## COc1cc2c(cc1OC)C1CC(OCC(C)C)=CC(=O)N1CC2 (stereo not drawn)
[1]
  Activity: Active

## COc1cc2c(cc1OC)[C@@H]1C[C@H](O)[C@@H](CC(C)C)CN1CC2
[1]
  Activity: Active
[3]
  Activity: Toxic

## COC1=CC(=O)N2CCc3cc(OC)c(OC)cc3C2C1 (stereo not drawn)
[1]
  Activity: Active

## COc1ccc(-c2cc(OCC(C)C)cc(=O)[nH]2)cc1OC
[1]
  Activity: inactive

## COc1ccc(C2CC(OCC(C)C)=CC(=O)O2)cc1OC (stereo not drawn)
[1]
  Activity: inactive
